Laboratory results as given in ChEMBL document CHEMBL4130443, “Targeting breast cancer stem cells by novel HDAC3-selective inhibitors” (Eur J Med Chem, 2017).
Active and inactive are the calls of the source. The calls are words filed in the database; no cut-off is given here.

Key:
Histone deacetylase 1 = Histone deacetylase 1 (Homo sapiens, UniProt Q13547); assay: Inhibition of human HDAC1 at 1 uM using p53 (379 to 382 residues) derived fluorogenic peptide RHKKAc
Method in brief: (§1)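 Isoform profiling run by a commercial vendor with compounds at 1 µM. Values are percent inhibition, each the average of two determinations.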

Histone deacetylase 2 = Histone deacetylase 2 (Homo sapiens, UniProt Q92769); assay: Inhibition of human HDAC2 at 1 uM using p53 (379 to 382 residues) derived fluorogenic peptide RHKKAc; method in brief: as §1
[1] = target: Histone deacetylase 4 (Homo sapiens) (UniProt P56524); assay: Inhibition of human HDAC4 at 1 uM using Boc-Lys(trifluoroacetyl)-AMC substrate; method in brief: as §1
[2] = target: Histone deacetylase 5 (Homo sapiens) (UniProt Q9UQL6); assay: Inhibition of human HDAC5 at 1 uM using Boc-Lys(trifluoroacetyl)-AMC substrate; method in brief: as §1
[3] = target: T1, Protein deacetylase HDAC6 (Homo sapiens) (UniProt Q9UBN7); assay: Inhibition of human HDAC6 at 1 uM using p53 (379 to 382 residues) derived fluorogenic peptide RHKKAc; method in brief: as §1
T1 sequence (whole entry): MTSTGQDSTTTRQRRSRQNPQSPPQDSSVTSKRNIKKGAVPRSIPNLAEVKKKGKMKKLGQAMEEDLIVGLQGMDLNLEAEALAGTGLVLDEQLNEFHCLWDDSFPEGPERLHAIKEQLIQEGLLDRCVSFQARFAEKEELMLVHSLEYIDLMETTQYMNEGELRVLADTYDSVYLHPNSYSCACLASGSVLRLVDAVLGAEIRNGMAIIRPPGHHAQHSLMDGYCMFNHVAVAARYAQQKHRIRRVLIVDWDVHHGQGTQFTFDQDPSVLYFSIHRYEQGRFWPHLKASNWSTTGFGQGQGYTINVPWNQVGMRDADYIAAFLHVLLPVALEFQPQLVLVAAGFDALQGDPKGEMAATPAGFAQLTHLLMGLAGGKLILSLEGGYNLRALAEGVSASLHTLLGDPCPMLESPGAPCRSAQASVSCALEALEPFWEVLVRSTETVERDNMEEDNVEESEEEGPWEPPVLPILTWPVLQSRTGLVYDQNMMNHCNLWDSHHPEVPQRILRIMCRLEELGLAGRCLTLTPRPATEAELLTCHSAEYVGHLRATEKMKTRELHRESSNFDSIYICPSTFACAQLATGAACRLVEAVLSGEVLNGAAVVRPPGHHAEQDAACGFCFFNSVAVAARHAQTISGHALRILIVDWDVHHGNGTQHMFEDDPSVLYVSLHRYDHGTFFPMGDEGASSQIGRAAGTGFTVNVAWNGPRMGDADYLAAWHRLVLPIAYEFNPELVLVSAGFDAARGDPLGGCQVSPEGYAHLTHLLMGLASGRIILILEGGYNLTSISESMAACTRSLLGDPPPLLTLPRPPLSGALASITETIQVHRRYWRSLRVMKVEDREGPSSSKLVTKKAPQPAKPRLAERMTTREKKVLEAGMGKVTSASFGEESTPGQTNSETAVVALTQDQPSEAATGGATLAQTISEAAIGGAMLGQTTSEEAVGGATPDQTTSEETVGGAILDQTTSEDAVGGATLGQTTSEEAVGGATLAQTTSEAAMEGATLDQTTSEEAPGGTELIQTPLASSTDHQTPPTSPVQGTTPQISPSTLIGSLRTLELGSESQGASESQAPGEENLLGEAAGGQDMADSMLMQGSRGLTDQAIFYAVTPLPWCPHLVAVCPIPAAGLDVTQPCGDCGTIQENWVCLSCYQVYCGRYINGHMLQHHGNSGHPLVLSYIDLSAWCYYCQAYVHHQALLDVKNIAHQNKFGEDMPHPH

MDA-MB-231 [4] = assay: Cytotoxicity in human MDA-MB-231 cells assessed as reduction in cell viability incubated for 24 to 72 hrs by MTT assay; type: functional, cell-based
Method in brief: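 MDA-MB-231 seeded 5,000 cells/well with 10% FBS, left overnight, then exposed to agents in 5% FBS for 24, 48 and 72 h. MTT added for 1 h, dye dissolved in DMSO, absorbance at 560 nm. Viability given as percent of the matching vehicle-treated control. N = 6.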

MDA-MB-231 [5] = assay: Inhibition of mammosphere formation of human MDA-MB-231 cells incubated for 7 days; conditions: MDA-MB-231, 168 h
[6] = target: Histone deacetylase 3 (Homo sapiens) (UniProt O15379); assay: Inhibition of HDAC3 in human MDA-MB-231 cells assessed as reduction in Akt phosphorylation at 0.5 to 5 uM by immunoblotting; type: cell-based
Method in brief: (§2)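 Monolayer cells treated in 5% FBS at graded concentrations. Lysed in SDS/EDTA/Tris pH 8.1 buffer, equal protein immunoblotted with primary antibodies 1:1000 overnight at 4°C. Detected by ECL for phospho-Akt, β-catenin and histone H3 pan/H3K9 acetylation.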

[7] = target: Histone deacetylase 3 (Homo sapiens) (UniProt O15379); assay: Inhibition of HDAC3 in human MDA-MB-231 cells assessed as reduction in beta-catenin expression at 0.5 to 5 uM by immunoblotting; type: cell-based; method in brief: as §2
MDA-MB-231 [8] = assay: Effect on beta-catenin mRNA expression in human MDA-MB-231 cells at 0.5 to 5 uM by RT-PCR method; type: cell-based; conditions: mda-mb-231, 5 µM
Method in brief: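 Monolayer cells treated at graded concentrations. Total RNA isolated with TRIzol. β-catenin mRNA assessed by RT-PCR with β-actin as reference.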

MDA-MB-231 [9] = assay: Inhibition of cancer stem cell subpopulation of human MDA-MB-231 cells assessed as CD44+/CD24low subpopulation level at 0.1 to 5 uM by flow cytometry; type: functional, cell-based
Method in brief: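 Cells exposed to DMSO or compound at graded concentrations, then harvested and washed in stain buffer. Stained with FITC- or phycoerythrin-conjugated anti-CD44 and anti-CD24 for 30 min on ice in the dark, resuspended in PBS, and CD44+/CD24low fraction read by flow cytometry.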

MDA-MB-231 [10] = assay: Induction of tumor growth dela of human MDA-MB-231 cells xenografted in NOD/SCID mouse injected with cells pretreated with 5 uM compound for 48 hrs assessed as reduction in tumor volume at 100 mg/kg, po dosed via gavage once daily starting on day 2 post injection and continuing through day 26; type: functional, organism-based
Method in brief: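 Cells pretreated 48 h with 5 µM compound or DMSO, trypsinized and injected at 50,000 cells/0.1 ml in 50% Matrigel into the left 4th inguinal mammary fat pad of female NOD/SCID mice (N = 10 per group). Dosed 100 mg/kg by oral gavage once daily in 0.5% methylcellulose/0.1% Tween 80 in water. Caliper volume = (width² x length) x 0.52. Incidence by log-rank test, volume at day 27 by t-test.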

Histone deacetylase 3 (Homo sapiens), sequence (O15379 whole entry): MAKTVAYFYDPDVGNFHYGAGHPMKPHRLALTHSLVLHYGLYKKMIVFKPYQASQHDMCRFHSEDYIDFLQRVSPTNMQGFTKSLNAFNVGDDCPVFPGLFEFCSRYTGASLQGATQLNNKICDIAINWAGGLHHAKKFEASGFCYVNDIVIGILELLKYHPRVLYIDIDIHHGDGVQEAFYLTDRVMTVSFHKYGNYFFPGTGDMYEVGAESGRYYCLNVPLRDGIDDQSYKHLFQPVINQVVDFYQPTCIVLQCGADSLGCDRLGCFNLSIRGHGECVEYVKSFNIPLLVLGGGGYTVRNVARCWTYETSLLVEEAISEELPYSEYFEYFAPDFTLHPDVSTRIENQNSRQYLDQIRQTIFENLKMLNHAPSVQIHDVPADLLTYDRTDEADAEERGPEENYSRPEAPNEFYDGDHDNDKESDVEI
Histone deacetylase 1, sequence (Q13547 whole entry, the tested form may be a part, canonical isoform): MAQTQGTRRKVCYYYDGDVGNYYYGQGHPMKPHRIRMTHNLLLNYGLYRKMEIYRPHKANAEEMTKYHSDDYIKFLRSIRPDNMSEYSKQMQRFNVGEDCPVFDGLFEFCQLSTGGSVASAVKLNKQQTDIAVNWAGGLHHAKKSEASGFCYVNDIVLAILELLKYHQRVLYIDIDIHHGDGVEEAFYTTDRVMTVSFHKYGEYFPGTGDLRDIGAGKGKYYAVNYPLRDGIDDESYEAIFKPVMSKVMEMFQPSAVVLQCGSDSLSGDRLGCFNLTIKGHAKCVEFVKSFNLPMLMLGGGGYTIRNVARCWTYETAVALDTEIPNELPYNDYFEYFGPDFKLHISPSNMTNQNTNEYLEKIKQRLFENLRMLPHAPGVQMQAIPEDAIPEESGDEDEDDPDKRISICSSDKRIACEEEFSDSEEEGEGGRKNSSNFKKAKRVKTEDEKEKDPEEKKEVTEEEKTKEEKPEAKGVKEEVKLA
Histone deacetylase 4 (Homo sapiens), sequence (P56524 whole entry): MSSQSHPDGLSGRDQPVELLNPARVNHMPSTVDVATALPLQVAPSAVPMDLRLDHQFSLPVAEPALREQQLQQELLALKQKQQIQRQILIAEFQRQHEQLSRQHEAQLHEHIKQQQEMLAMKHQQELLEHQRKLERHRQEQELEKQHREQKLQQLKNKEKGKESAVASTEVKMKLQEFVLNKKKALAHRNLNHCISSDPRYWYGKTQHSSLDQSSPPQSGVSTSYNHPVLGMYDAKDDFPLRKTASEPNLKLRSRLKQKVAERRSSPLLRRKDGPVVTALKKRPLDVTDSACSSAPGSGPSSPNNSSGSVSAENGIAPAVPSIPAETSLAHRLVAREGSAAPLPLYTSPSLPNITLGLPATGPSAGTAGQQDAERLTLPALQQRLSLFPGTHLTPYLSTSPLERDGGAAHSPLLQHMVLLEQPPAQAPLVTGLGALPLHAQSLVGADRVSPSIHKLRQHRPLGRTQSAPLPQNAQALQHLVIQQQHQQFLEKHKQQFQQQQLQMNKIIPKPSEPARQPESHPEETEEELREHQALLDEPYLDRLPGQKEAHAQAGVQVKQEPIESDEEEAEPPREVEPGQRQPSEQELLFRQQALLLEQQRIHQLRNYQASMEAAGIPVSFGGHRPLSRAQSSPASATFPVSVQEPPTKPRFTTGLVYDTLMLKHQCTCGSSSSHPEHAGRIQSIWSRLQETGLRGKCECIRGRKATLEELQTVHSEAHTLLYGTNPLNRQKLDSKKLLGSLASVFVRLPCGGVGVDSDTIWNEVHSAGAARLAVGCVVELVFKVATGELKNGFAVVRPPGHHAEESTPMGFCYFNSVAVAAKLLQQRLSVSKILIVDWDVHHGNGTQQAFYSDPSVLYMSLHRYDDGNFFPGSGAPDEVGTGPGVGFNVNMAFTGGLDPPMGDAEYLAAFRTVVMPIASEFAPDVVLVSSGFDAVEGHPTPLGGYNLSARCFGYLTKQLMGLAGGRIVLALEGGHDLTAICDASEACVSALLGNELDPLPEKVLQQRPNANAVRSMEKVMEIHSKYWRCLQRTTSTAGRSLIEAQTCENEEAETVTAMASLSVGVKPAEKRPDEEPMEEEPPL
Histone deacetylase 2, sequence (Q92769 whole entry, the tested form may be a part): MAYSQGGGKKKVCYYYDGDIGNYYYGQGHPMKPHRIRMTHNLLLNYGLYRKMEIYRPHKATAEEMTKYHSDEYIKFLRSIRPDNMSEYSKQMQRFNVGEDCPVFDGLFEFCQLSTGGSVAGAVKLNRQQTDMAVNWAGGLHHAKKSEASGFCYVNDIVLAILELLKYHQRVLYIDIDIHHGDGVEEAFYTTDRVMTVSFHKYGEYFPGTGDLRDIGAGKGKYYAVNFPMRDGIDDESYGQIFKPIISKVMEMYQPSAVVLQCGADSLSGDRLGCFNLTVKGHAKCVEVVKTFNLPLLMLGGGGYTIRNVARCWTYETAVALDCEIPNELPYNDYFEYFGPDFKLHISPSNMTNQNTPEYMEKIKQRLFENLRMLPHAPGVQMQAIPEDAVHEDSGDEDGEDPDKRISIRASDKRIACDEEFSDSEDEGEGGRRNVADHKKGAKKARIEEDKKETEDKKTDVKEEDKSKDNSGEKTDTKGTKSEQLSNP
Histone deacetylase 5 (Homo sapiens), sequence (Q9UQL6 whole entry, the tested form may be a part): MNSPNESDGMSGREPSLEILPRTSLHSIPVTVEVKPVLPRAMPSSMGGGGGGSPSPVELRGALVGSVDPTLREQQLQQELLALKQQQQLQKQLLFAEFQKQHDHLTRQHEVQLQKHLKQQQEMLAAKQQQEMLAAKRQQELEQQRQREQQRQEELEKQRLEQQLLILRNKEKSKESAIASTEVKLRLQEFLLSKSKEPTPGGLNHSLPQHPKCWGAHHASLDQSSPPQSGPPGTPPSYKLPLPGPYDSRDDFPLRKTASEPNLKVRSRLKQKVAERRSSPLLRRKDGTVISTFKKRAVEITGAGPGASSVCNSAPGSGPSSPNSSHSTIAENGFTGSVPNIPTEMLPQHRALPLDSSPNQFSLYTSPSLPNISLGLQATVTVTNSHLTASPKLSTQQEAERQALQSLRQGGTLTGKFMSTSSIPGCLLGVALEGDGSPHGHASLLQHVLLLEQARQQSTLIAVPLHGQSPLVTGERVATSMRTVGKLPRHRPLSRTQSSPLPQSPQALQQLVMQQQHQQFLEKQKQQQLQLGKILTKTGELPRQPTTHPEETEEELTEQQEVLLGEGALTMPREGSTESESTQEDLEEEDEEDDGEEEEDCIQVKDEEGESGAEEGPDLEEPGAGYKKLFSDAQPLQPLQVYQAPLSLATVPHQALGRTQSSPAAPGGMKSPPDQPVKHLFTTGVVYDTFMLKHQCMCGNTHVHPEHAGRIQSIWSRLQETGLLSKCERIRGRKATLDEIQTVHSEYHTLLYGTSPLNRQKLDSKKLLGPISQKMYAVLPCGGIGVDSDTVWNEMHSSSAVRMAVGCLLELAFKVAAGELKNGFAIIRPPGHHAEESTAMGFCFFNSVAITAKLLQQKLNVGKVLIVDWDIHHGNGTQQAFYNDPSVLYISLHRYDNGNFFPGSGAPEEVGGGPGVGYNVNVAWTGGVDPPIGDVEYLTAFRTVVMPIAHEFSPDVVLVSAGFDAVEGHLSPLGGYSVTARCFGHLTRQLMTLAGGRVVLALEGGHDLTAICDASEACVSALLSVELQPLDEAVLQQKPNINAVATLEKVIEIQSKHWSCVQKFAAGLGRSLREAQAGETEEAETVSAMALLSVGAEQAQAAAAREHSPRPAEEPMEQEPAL

inhibition (Histone deacetylase 1): 8%
inhibition (Histone deacetylase 2): 5%
inhibition [1]: 0%
inhibition [2]: 0%
inhibition [3]: 4%
IC50 (MDA-MB-231 [5]): 500 to 1000 nM
inhibition [6]: Dose-dependent effect
inhibition [7]: Dose-dependent effect
Compound: CC(C)(C(=O)Nc1ccc(C(=O)Nc2ccc(F)cc2N)cc1)c1ccccc1
IC50 (MDA-MB-231 [4]): ≥ 10000 nM
Activity (MDA-MB-231 [8]): Non-Toxic
inhibition (MDA-MB-231 [9]): Dose-dependent effect
Activity (MDA-MB-231 [10]): Active
